The record followed here is ChEMBL document CHEMBL4373689, “Ferulic Acid Esters and Withanolides: In Search of Withania somnifera GABAA Receptor Modulators” (J Nat Prod, 2019).

The structures appear in SMILES notation. Calls of active or inactive are those of the source. The rule behind the calls is not given here.

Assay [1] has as its target T1, GABA-A receptor; anion channel (Rattus norvegicus) (UniProt O09028+P15431+P18506+P18508+P19969+P20236+P23574+P23576+P28471+P28473+P30191+P62813+P63079+P63138+Q91ZM7+Q9ES14). Particulars: Sprague-Dawley, 20 uM.
The target in assay [2] is T1, GABA-A receptor; anion channel (Rattus norvegicus). As to the kind of experiment: Activation of GABAA receptor in Sprague-Dawley rat dentate gyrus hippocampal granule neurons assessed as holding current at 10 uM by whole-cell patch-clamp method. It is filed as protein-complex assay. Summed up:
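Rat dentate gyrus granule cells. Holding current was monitored with no electrical stimulation, before and after perfusion of 10 μM compound, to test for direct GABAAR activation.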

Assay [3] has the same target. As to the kind of experiment: Modulation of GABAA receptor in electrically stimulated Sprague-Dawley rat dentate gyrus hippocampal granule neurons assessed as GABA induced IPSC amplitude at 10 uM at holding potential of -65 mV by whole-cell patch-clamp method. The class given is protein-complex assay. Summed up:
(§1)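 Rat dentate gyrus granule cells gave evoked IPSCs. Stimulus intensity was set at the start of each recording to give about 30% of maximal amplitude, and bicuculline (20 μM) suppression confirmed GABAAR mediation. IPSCs were recorded before and after perfusion of 10 μM compound, and results are given as percent change from baseline (means ± SEM, n = cells).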
(The patch-clamp technique gives a direct electrical read-out from membranes.)

Assay [4] has the same target. Description: Modulation of GABAA receptor in electrically stimulated Sprague-Dawley rat dentate gyrus hippocampal granule neurons assessed as increase in GABA induced IPSC amplitude at 10 uM at holding potential of -65 mV by whole-cell patch-clamp method relative to control. It is filed as protein-complex assay. Summed up:
as §1

Assay [5] has the same target. Description: Modulation of GABAA receptor in electrically stimulated Sprague-Dawley rat dentate gyrus hippocampal granule neurons assessed as decrease in GABA induced IPSC amplitude at 10 uM at holding potential of -65 mV by whole-cell patch-clamp method relative to control. It is filed as protein-complex assay. Summed up:
as §1

The target is the same in assay [6]. As to the kind of experiment: Modulation of GABAA receptor in electrically stimulated Sprague-Dawley rat dentate gyrus hippocampal granule neurons assessed as maximal potentiation of GABA induced IPSC amplitude at 100 uM at holding potential of -65 mV by whole-cell patch-clamp method relative to control. It is filed as protein-complex assay.
Assay [7] concerns the target GABA-A receptor; anion channel. Description: Modulation of GABAA receptor in electrically stimulated Sprague-Dawley rat dentate gyrus hippocampal granule neurons assessed as potentiation of GABA induced IPSC amplitude at holding potential of -65 mV by whole-cell patch-clamp method. It is filed as protein-complex assay.

One may read the inhibition as the drop in the measured response relative to a control, in per cent. For `CN1CCc2cc3c(cc2[C@H]1[C@@H]1OC(=O)c2c1ccc1c2OCO1)OCO3`, the inhibition entry in assay [1] is “Active”.

On to `CC1=C(CO)C(=O)O[C@@H]([C@@H](C)[C@H]2CC[C@H]3[C@@H]4C[C@H]5O[C@]56[C@@H](O)C=CC(=O)[C@]6(C)[C@H]4CC[C@]23C)C1`, for which the outcome in assay [2] and in assay [3] was inactive.

As for `CC1=C(C)C(=O)O[C@@H]([C@H](C)[C@H]2CC[C@H]3[C@@H]4[C@@H]5O[C@@H]5[C@@]5(O)CC=CC(=O)[C@]5(C)[C@H]4CC[C@]23C)C1`, the Activity in assay [4] was 29.4%. Also, the outcome in assay [2] was inactive.

As for `CC1=C(CO)C(=O)O[C@@H]([C@H](C)[C@H]2CC[C@H]3[C@@H]4C=CC5=CC=CC(=O)[C@]5(C)[C@H]4CC[C@]23C)C1`, the outcome in assay [2] and in assay [3] was inactive.

Regarding `CCCCCCCCCCCCCCCCCCOC(=O)/C=C/c1ccc(O)c(OC)c1`, the inhibition in assay [5] turned out to be 35.8%. Further, the outcome in assay [2] was inactive.

On to `CCCCCCCCCCCCCCCCCCCOC(=O)/C=C/c1ccc(O)c(OC)c1`, for which, in assay [5], the inhibition amounted to 36.5%. In addition, the outcome in assay [2] was inactive.

In the case of `COc1cc(/C=C/C(=O)OCCCCCOC(=O)/C=C/c2ccc(O)c(OC)c2)ccc1O`, the outcome in assay [2] and in assay [3] was inactive.

Regarding `CC1=C(C)C(=O)O[C@@H]([C@](C)(O)[C@H]2CC[C@H]3[C@@H]4C=CC5=CC=CC(=O)[C@]5(C)[C@H]4CC[C@]23C)C1`, in assay [5], the inhibition came to 28.6%. Also, the outcome in assay [2] was inactive.

For the compound `CC1=C(C)C(=O)O[C@@H]([C@@](C)(O)[C@H]2CC[C@H]3[C@@H]4[C@@H]5O[C@@H]5[C@@]5(O)CC=CC(=O)[C@]5(C)[C@H]4CC[C@]23C)C1`, in assay [5], the inhibition stood at 20.8%. The result in assay [2] was inactive.

By EC50 is commonly meant the midpoint of the concentration-response curve. On to `CCCCCCCCCCCCCCCCCCCCCOC(=O)/C=C/c1ccc(O)c(OC)c1`, for which the Activity was found to be 48.2% in assay [4] and 74% in assay [6]. Also, the EC50 in assay [7] worked out at 7.9 µM. In assay [2], the result was inactive.
